Here are results for 13 compounds from PubChem BioAssay.

A word on the inhibition: it is the relative decrease from the control value, in per cent.

A short description of assay [1]: inhibitors of TNFa-induced NFkB p65 translocation, primary screen, imaging, HUVEC, MLSMR starter and 10KST1 sets (AID 438;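 active means inhibition above 20% together with a positive visual image hit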;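 further: compound added about 3h40 before a 20 min TNFalpha stimulation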;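 on inhibition: signal is the nuclear over cytoplasmic p65 intensity ratio per well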). The conditions noted are these: HUVEC TNFa-induced p65 nuclear translocation; cell count: measured here: nuclei count (cytotoxicity indicator), at 2.08 µM; inhibition: at 2 µM, stronger effect = higher value, 0% TNFa-plus-vehicle, 100% no-TNFa wells.
Assay [2] can be described thus: endothelial E-selectin expression blockers – imaging, HUVEC, immunofluorescence, MLSMR starter and 10KST1 sets, primary screen (AID 487;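 active means visually confirmed hit in the image check and inhibition above 20%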;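 on inhibition: signal is fraction of cell area covered by stained E-selectin grains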;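 on nuclei count: 100% = median nuclei count of all wells on the same plate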). The conditions noted are these: HUVEC TNFalpha-induced E-selectin immunofluorescence imaging, at 2 µM; inhibition: stronger effect = higher value; nuclei count: measured here: cell number, toxicity.
A short description of assay [3]: Primary imaging screen for DUSP6 inhibitors that restore phospho-Erk in transfected HeLa cells, chemical complementation (AID 609;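 active means compounds giving at least 50% inhibition in the cell-based MKP-3 phosphatase rescue imaging test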;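 on inhibition: phospho-Erk level distribution per well compared with pooled transfected vehicle control wells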). The conditions noted are these: HeLa MKP-3 transfected, phospho-Erk imaging KS statistic, at 10 µM, cells stimulated with TPA for 15 min.
Assay [4] deals with Dual specificity protein phosphatase 6 (Homo sapiens) (UniProt Q16828). Described as above. Particulars: HeLa MKP-3 transfected, phospho-Erk imaging KS statistic; at 10 µM; stronger effect = higher value; cells stimulated with TPA for 15 min.
Assay [5] addresses Voltage-gated potassium channel subunit beta-2 (Rattus norvegicus) (UniProt P62483). As to the kind of experiment: inhibitors of rat Kvbeta2 reductase activity – biochemical, NADPH fluorescence, primary screen (AID 622).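 Further: slope of raw intensity against log time taken from 70 to 1610 s.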 Particulars: recombinant KvBeta, 4-cyanobenzaldehyde reduction, at 10 µM, stronger effect = higher value.
Assay [6] shares this target. As to the kind of experiment: enhancers of rat Kvbeta2 NADPH turnover – biochemical, NADPH fluorescence, primary screen (AID 623;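 active means NADPH fluorescence slope more negative than the mean of all samples by about 3 SD, 99.7% confidence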;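 further: fluorescence intensity change per second fitted from 20 to 320 s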). The conditions noted are these: Recombinant KvBeta, NADPH fluorescence decrease slope, 10 min; at 10 µM; stronger effect = lower value.
Assay [7] concerns the target Muscarinic acetylcholine receptor M4 (Homo sapiens) (UniProt P08173). Briefly: M4-linked GIRK flux change, two-sided – cell-based, HEK293 M4/GIRK, thallium flux, BTC-AM, M4 allosteric agonist project, primary screen (AID 625;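 active means fluorescence slope after compound addition differing from the mean of all tested samples at 99.7% confidence, mostly higher but some lower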;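 further: thallium influx through GIRK channels coupled to M4 in HEK293 cells with BTC-AM dye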). Particulars: at 10 µM, actives lie on both sides. An outline of the steps: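 Material – HEK293 cells with M4 receptor and GIRK channels · Buffer or medium – pH 7.3 thallium assay buffer · Doses – one dose, 10 µM final · Timing – cells overnight at 37 °C, BTC-AM loading 1 h, reads 2 min total · Measured by – kinetic fluorescence with BTC-AM dye · Controls – carbachol and DMSO controls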

A short description of assay [8]: inhibitors of larval lipid processing in zebrafish, primary screen, whole organism, PED6 fluorescence, gall bladder and intestine (AID 686;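 active means a full or partial loss of lipid-probe fluorescence in the fish gall bladder, intestine or both, judged by eye; inactive means no fluorescence loss, or compound toxic to the fish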;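 further: larvae 5 to 7 days old with five fish per well; signal comes from phospholipase A2 cleavage of quenched PED6 carried via bile; overnight exposure to compound and PED6 before scoring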). Particulars: Zebrafish larvae PED6 lipid processing, fluorescence scoring; screened at 20 µM (by protocol). An outline of the steps:
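system = live zebrafish larvae aged 5-7 days, whole organism | probe or stimulus = ingested quenched lipid PED6 at 100 nM | doses = 20 µM single dose | timing = overnight exposure | detection = fluorescence microscopy with visual scoring of gall bladder and intestine | read-out = visual per-well fluorescence inhibition score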

Assay [9] can be described thus: loss of swimming-algae plug formation – whole organism, Chlamydomonas reinhardtii, WT vs cilia-less mutant, absorbance, 96-well, primary screen (AID 463189;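 active means inhibition at or above 50% relative to wild type and mutant plate controls; inactive means inhibition below 50%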;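 further: 0% = wild type cc124 cells in DMSO and 100% = ciliumless bld1 mutant cells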). Particulars: Chlamydomonas reinhardtii gravitaxis, OD600 absorbance, 2 days; at 10 µM; stronger effect = higher value.
Setting [10] is: measured here: cell density z-score.
Setting [11] is: measured here: nuclear c-Myc green intensity z-score.
Setting [12] is: measured here: nuclear pErk red intensity z-score, stronger effect = higher value.

Active and inactive are the calls of the source.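 How the source made its calls, unless noted: active means fluorescence slope higher than the sample average by over 3 SD (cut at about -0.22 in these data, passing the limit was not always enough); inactive means the rest.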

Chain of Voltage-gated potassium channel subunit beta-2 (Rattus norvegicus) (P62483 whole entry, looked up): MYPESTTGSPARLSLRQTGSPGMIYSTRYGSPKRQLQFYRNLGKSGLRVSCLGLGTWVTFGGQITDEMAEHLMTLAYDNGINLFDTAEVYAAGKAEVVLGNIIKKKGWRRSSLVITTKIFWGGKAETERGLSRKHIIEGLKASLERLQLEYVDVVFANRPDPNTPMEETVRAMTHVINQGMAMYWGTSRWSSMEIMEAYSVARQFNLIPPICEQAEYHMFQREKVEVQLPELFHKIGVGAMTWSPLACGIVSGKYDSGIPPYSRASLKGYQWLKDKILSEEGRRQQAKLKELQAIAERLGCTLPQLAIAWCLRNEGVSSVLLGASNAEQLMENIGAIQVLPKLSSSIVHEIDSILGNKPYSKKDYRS
Chain of Muscarinic acetylcholine receptor M4 (Homo sapiens) (P08173 whole entry, looked up): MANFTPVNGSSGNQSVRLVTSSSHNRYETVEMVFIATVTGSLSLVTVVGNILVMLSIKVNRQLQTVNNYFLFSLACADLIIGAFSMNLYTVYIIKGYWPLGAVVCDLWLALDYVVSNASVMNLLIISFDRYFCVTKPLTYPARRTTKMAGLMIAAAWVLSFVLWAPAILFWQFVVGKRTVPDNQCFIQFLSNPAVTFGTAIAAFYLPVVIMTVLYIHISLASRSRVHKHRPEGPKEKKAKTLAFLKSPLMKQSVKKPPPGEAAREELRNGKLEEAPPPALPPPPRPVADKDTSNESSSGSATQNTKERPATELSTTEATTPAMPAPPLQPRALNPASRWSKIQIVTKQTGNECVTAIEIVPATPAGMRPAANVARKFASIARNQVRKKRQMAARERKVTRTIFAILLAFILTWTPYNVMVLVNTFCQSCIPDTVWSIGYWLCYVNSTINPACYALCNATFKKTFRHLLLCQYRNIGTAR
Chain of Dual specificity protein phosphatase 6 (Homo sapiens) (Q16828 whole entry, looked up): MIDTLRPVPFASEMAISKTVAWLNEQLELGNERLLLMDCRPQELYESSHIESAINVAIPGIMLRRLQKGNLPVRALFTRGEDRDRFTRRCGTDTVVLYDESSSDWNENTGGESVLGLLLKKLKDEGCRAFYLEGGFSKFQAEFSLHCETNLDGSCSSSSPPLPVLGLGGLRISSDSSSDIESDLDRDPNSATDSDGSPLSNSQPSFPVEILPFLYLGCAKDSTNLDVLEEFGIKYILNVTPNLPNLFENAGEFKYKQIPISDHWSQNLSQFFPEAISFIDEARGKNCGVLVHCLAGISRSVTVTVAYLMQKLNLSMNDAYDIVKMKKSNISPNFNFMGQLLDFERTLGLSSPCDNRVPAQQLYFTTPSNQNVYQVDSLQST

With `C=CCN(C(=O)CCC(=O)O)C1CC(=O)N(c2ccc(OC)cc2)C1=O` (centres undefined), in assay [1], the cell count was 549. Further, the inhibition in assay [1] is 0.4% (inactive); in assay [2], 17.4% (inactive); in assay [4], 14.7% (inactive); in [9] it was -19.1% (inactive). Also, the nuclei count in [2] is 97.5%. The z-score was 1.91 in assay [3] (setting [10]), 0.0386 in [3] (setting [11]) and -1.01 in assay [3] (setting [12]). The values for the fluorescence slope in assay [5] and in assay [7] were -0.482 (inactive) and 0.005 (inactive), respectively. Moreover, the NADPH fluorescence slope in [6] was -3.4e-05 (inactive). Further, in [8], the result was inactive.
On to `CCCCOc1ccccc1C(=O)NCCCCCC(=O)O`, for which the cell count in assay [1] is 375. For the same compound, the inhibition was -2.6% (inactive) in assay [1], -80.5% (inactive) in [2], -0.584% (inactive) in [4] and 19.6% (inactive) in [9]. Besides, in assay [2], the nuclei count was 150%. Also, the z-score in assay [3] (setting [10]) was 1.24; in assay [3] (setting [11]) it was -0.608; in [3] (setting [12]) it was 1.41. In addition, the fluorescence slope in assay [5] is -0.462 (inactive); in assay [7], 0.00571 (inactive). Further, the NADPH fluorescence slope in assay [6] was -0.000119 (inactive). In addition, the compound was classed as inactive in assay [8].
Consider `COC(=O)C(NC(C)=O)(Nc1ccc(Br)cn1)C(F)(F)F` (centres undefined), for which, in assay [1], the cell count came out at 555. Moreover, the inhibition in assay [1] was 1.7% (inactive); in assay [2], 54.1% (inactive); in assay [4] it was -4.59% (inactive); in assay [9], 4.13% (inactive). This compound also showed a nuclei count in assay [2] of 88.1%. In addition, the values for the z-score in [3] (setting [10]), in assay [3] (setting [11]) and in assay [3] (setting [12]) were -1.18, 0.658 and 0.74, respectively. Besides, the fluorescence slope is -0.471 (inactive) in assay [5] and 0.00445 (inactive) in [7]. In addition, the NADPH fluorescence slope in assay [6] is 3.7e-06 (inactive). Besides, in [8], the outcome was inactive.
Turning to `Cn1c(=O)c2c(nc(NCc3ccc4c(c3)OCO4)n2Cc2ccccc2)n(C)c1=O`, in [1], the cell count amounted to 656. Besides, the inhibition in [1] is -20.1% (inactive); in assay [2] it was -108% (inactive); in assay [4], -7.93% (inactive); in assay [9], -2.21% (inactive). The compound also gave a nuclei count in assay [2] of 96.2%. The figures for the z-score in [3] (setting [10]), in assay [3] (setting [11]) and in assay [3] (setting [12]) were -0.797, -1.34 and -1.17, respectively. For the same compound, the fluorescence slope in assay [5] is -0.5 (inactive); in [7] it was 0.00776 (inactive). Also, the NADPH fluorescence slope in assay [6] was -0.000109 (inactive). Moreover, the outcome in assay [8] was inactive.
As to `COc1cccc(NC(=O)c2cc(C(=O)Nc3cccc(OC)c3)n(C)n2)c1`, the cell count in assay [1] stood at 589. In addition, the inhibition in [1] is 5.1% (inactive); in assay [2], -73.5% (inactive); in [4], 1.12% (inactive); in assay [9], -5.34% (inactive). Besides, the nuclei count in [2] stood at 108%. The z-score in assay [3] (setting [10]) is -0.897; in [3] (setting [11]) it was 0.197; in assay [3] (setting [12]), 0.57. For the same compound, the values for the fluorescence slope in [5] and in assay [7] were -0.504 (inactive) and 0.00667 (inactive), respectively. The NADPH fluorescence slope in assay [6] was -3.5e-05 (inactive). The compound was classed as inactive in [8].
For the compound `CC(NC(=O)Nc1nnc(C(F)(F)F)s1)(C(F)(F)F)C(F)(F)F`, the cell count in assay [1] was found to be 640. The inhibition is 3.6% (inactive) in assay [1], -157% (inactive) in assay [2], 1.63% (inactive) in assay [4] and 1.97% (inactive) in assay [9]. Also, the nuclei count in assay [2] was 149%. Moreover, the values for the z-score in [3] (setting [10]), in assay [3] (setting [11]) and in assay [3] (setting [12]) were -0.473, 0.624 and 0.273, respectively. Besides, the fluorescence slope in assay [5] was -0.465 (inactive); in [7], 0.00252 (inactive). Also, the NADPH fluorescence slope in assay [6] is -5.5e-05 (inactive). Moreover, in assay [8], the outcome was “inactive; toxic”.
Consider `CCC(=O)Nc1c(C#N)c2nc3ccccc3nc2n1C1CCCCC1`, for which the cell count in assay [1] turned out to be 563. The inhibition was -4.1% (inactive) in assay [1], 6.8% (inactive) in assay [2], -2.09% (inactive) in assay [4] and 18.8% (inactive) in assay [9]. The nuclei count in [2] is 99.6%. The z-score in assay [3] (setting [10]) was 0.5; in assay [3] (setting [11]), -1.07; in assay [3] (setting [12]) it was -5.03. For the same compound, the values for the fluorescence slope in assay [5] and in assay [7] were -0.342 (inactive) and 0.00526 (inactive), respectively. In addition, in assay [6], the NADPH fluorescence slope is 4.3e-06 (inactive). The compound was classed as inactive in assay [8].
In the case of `CC(=O)/C(C#N)=C1\NC(=O)C(Cc2ccccc2)S1` (centres undefined), in assay [1], the cell count was determined as 574. Also, the inhibition was -16.2% (inactive) in [1], 5.4% (inactive) in assay [2], -8.59% (inactive) in assay [4] and 3.86% (inactive) in assay [9]. In assay [2], this compound yielded a nuclei count of 183%. Also, the figures for the z-score in assay [3] (setting [10]), in assay [3] (setting [11]) and in assay [3] (setting [12]) were 0.151, 0.495 and 0.071, respectively. Further, the fluorescence slope in [5] was -0.425 (inactive); in [7], 0.00604 (inactive). Further, the NADPH fluorescence slope in assay [6] is -6.1e-05 (inactive). In assay [8], the compound was classed as inactive.
For `CSc1nc(C)c2c(c1C#N)CCCC2`, the cell count in assay [1] was determined as 507. The inhibition in [1] is -9.7% (inactive); in [2] it was -266% (inactive); in assay [4], 1.04% (inactive); in assay [9] it was 10.6% (inactive). This compound yielded a nuclei count in [2] of 148%. For the same compound, the z-score is -0.174 in [3] (setting [10]), -0.19 in assay [3] (setting [11]) and -1.41 in [3] (setting [12]). The fluorescence slope is -0.455 (inactive) in [5] and 0.00451 (inactive) in [7]. Further, the NADPH fluorescence slope in [6] was -3.8e-05 (inactive). Further, in [8], the compound was classed as inactive.
As to `CN(C)CCCNCCCCNC(=O)/C=N/O`, in assay [1], the cell count came to 458. In addition, the inhibition was 3.8% (inactive) in assay [1], -56.6% (inactive) in [2], 17.7% (inactive) in assay [4] and 6.6% (inactive) in assay [9]. This compound returned a nuclei count in [2] of 143%. Moreover, the z-score is -0.174 in [3] (setting [10]), -0.575 in [3] (setting [11]) and 1.08 in assay [3] (setting [12]). Also, the fluorescence slope is -0.441 (inactive) in assay [5] and 0.00523 (inactive) in assay [7]. Further, the NADPH fluorescence slope in assay [6] is -3.9e-05 (inactive). Besides, the call in assay [8] was inactive.
On to `CCSc1nnc(NC(=O)C(C)(C(F)(F)F)C(F)(F)F)s1`, for which the cell count in assay [1] came to 664. For the same compound, the inhibition in [1] is -10.9% (inactive); in [2], -107% (inactive); in assay [4], 1.9e-07% (inactive); in [9], 2.14% (inactive). In [2], this compound gave a nuclei count of 183%. Besides, the z-score was -1.16 in [3] (setting [10]), 0.962 in assay [3] (setting [11]) and -1.02 in assay [3] (setting [12]). In addition, the figures for the fluorescence slope in assay [5] and in [7] were -0.49 (inactive) and 0.00486 (inactive), respectively. In assay [6], the NADPH fluorescence slope was -6.3e-05 (inactive). The result in assay [8] was inactive.
As to `CCCc1cc(NCCCCO)n2c(nc3ccccc32)c1C#N`, the cell count in assay [1] was found to be 484. The inhibition in [1] was -2.4% (inactive); in assay [2], -67.8% (inactive); in assay [4], 21.8% (inactive); in [9], 26.9% (inactive). Besides, the nuclei count in assay [2] is 112%. Moreover, the z-score was -0.769 in assay [3] (setting [10]), -0.182 in assay [3] (setting [11]) and 0.272 in assay [3] (setting [12]). Further, the values for the fluorescence slope in [5] and in assay [7] were -0.238 (inactive) and 0.00464 (inactive), respectively. Further, the NADPH fluorescence slope in assay [6] is -2.1e-05 (inactive). For the same compound, the compound was called inactive in [8].
Turning to `O=C(COc1ccc(F)cc1)OCCN1CCOCC1`, in [1], the cell count was found to be 565. For the same compound, the inhibition in [1] is -8.9% (inactive); in assay [2] it was -82.4% (inactive); in assay [4], -10.6% (inactive); in assay [9], -2.61% (inactive). This compound yielded a nuclei count in assay [2] of 135%. Also, the z-score was -1.31 in [3] (setting [10]), 0.0144 in [3] (setting [11]) and 2.07 in assay [3] (setting [12]). The fluorescence slope was -0.449 (inactive) in [5] and 0.00404 (inactive) in assay [7]. Moreover, in [6], the NADPH fluorescence slope was -0.000116 (inactive). For the same compound, the outcome in [8] was inactive.
